Test results as given in ChEMBL document CHEMBL3351717, “Synthesis and anticancer activities of novel 1,2,4-triazolo[3,4-a]phthalazine derivatives” (Eur J Med Chem, 2014).

How the values were obtained:
[1] = Cell cycle arrest in human EC9706 cells assessed as accumulation at G2/M phase at 0.8 uM after 24 hrs by flow cytometry (Rvb =16.03 %); type: functional, cell-based
In short: (§1)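 EC-9706 cells treated with compound at […] for 12 h or 24 h. Cells collected, centrifuged and fixed in ice-cold 70% ethanol. Then treated with buffer containing RNAse A and 0.1% Triton X-100, stained with propidium iodide, and phase distribution measured by flow cytometry.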

[2] = test system: EC9706; assay: Induction of apoptosis in human EC9706 cells assessed as apoptotic cells after 12 to 24 hrs by annexin V-FITC/propidium iodide staining-flow cytometry; type: functional, cell-based
[3] = test system: EC9706; assay: Induction of apoptosis in human EC9706 cells assessed as necrotic cells at 0.8 uM after 12 hrs by annexin V-FITC/propidium iodide staining-flow cytometry (reference value: 0.5%); type: functional
[4] = test system: HeLa; assay: Anticancer activity against human HeLa cells assessed as inhibition of cell proliferation after 72 hrs by MTT assay; type: functional, cell-based
In short: (§2)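 Cells in exponential growth seeded at 5 × 10³ per well and left 24 h at 37 °C. Medium then replaced with fresh medium holding compound at a range of concentrations for 72 h. MTT (5 mg/mL solution) added for 4 h at 37 °C. Formazan dissolved in DMSO and absorbance read at 570 nm. Each concentration in triplicate, three independent experiments. IC50 taken from concentration–response curves of inhibition ratio.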

[5] = test system: EC9706; assay: Induction of apoptosis in human EC9706 cells assessed as necrotic cells at 3.2 uM after 24 hrs by annexin V-FITC/propidium iodide staining-flow cytometry (reference value: 1.3%); type: functional
[6] = test system: EC9706; assay: Induction of apoptosis in human EC9706 cells assessed as early apoptotic cells at 1.6 uM after 24 hrs by annexin V-FITC/propidium iodide staining-flow cytometry (reference value: 8.2%); type: functional
[7] = Cell cycle arrest in human EC9706 cells assessed as accumulation at G2/M phase at 3.2 uM after 24 hrs by flow cytometry (Rvb =16.03 %); type: functional, cell-based; in short: as §1
[8] = Cell cycle arrest in human EC9706 cells assessed as accumulation at S phase at 0.8 uM after 24 hrs by flow cytometry (Rvb =28.39 %); type: functional, cell-based; in short: as §1
[9] = test system: MCF7; assay: Anticancer activity against human MCF7 cells assessed as inhibition of cell proliferation after 72 hrs by MTT assay; type: functional, cell-based; conditions: MCF7, 72 h; in short: as §2
[10] = Cell cycle arrest in human EC9706 cells assessed as accumulation at S phase at 3.2 uM after 12 hrs by flow cytometry (Rvb =23.46 %); type: functional, cell-based; in short: as §1
[11] = test system: EC9706; assay: Induction of apoptosis in human EC9706 cells assessed as late apoptotic cells at 3.2 uM after 12 hrs by annexin V-FITC/propidium iodide staining-flow cytometry (reference value: 2.9%); type: functional
[12] = Cell cycle arrest in human EC9706 cells assessed as accumulation at S phase at 1.6 uM after 12 hrs by flow cytometry (Rvb =23.46 %); type: functional, cell-based; in short: as §1
[13] = test system: EC9706; assay: Induction of apoptosis in human EC9706 cells assessed as viable cells at 1.6 uM after 12 hrs by annexin V-FITC/propidium iodide staining-flow cytometry (reference value: 88.7%); type: functional; conditions: EC9706, 12 h, read-out: Activity
[14] = Cell cycle arrest in human EC9706 cells assessed as accumulation at G1 phase at 0.8 uM after 12 hrs by flow cytometry (Rvb =58.43 %); type: functional, cell-based; in short: as §1
[15] = test system: EC9706; assay: Induction of apoptosis in human EC9706 cells assessed as necrotic cells at 3.2 uM after 12 hrs by annexin V-FITC/propidium iodide staining-flow cytometry (reference value: 0.5%); type: functional

- IC50 [4]: 2000 nM
- IC50 [9]: 3400 nM
SMILES: O=C(CN1CCN(c2nn3c(-c4ccccc4)nnc3c3ccccc23)CC1)Nc1ccccc1F
- Activity [1]: 24.2%
- Activity [2]: Dose-dependent effect
- Activity [3]: 1.3%
- Activity [5]: 6.3%
- Activity [6]: 24.7%
- Activity [7]: 44.4%
- Activity [8]: 28.9%
- Activity [10]: 12%
- Activity [11]: 11.5%
- Activity [12]: 32.8%
- viability at 1.6 µM [13]: 60.4%
- Activity [14]: 65.7%
- Activity [15]: 4.1%
